Results on one substance are retold here after paper PMC12034843 (Drug Design, Development and Therapy, 2025).

Data set [1] deals with MIN-6 cells. Briefly: Insulin secretion of MIN-6 cells. It counts as cell-based. The conditions noted are these: 100 nmol/L, 1 h, 8.3 mmol/L GLC and 0.8 mmol/L palmitic acid, MF density 1 T for /MF groups, n = 6.
The nature of data set [2]: In vitro release from exosome-SPION. The conditions noted are these: PBS, 37 °C, fitted with OriginPro 2021. It counts as physicochemical. The essentials: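 Test peptide loaded in SPION-decorated exosomes was placed in a dialysis bag (MWCO 80 kD) and incubated at 37 °C in PBS. Samples were withdrawn at selected intervals and peptide was quantified by reverse-phase HPLC on a C18 column. Percent release was calculated as (concentration in PBS × PBS volume) / (concentration in mother liquor × mother liquor volume) × 100%.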

A short description of data set [3]: Pharmacokinetic study after tail vein injection. In kind it is in vivo. The following applies: Kunming mice, 5 mg/kg, HPLC, n = 6. The method, boiled down:
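Kunming mice ([…], 18–22 g) were randomised into groups of six and given 5 mg/kg by tail-vein injection, either as free peptide or as the peptide-equivalent dose in exosome-SPION form. At intervals, 20 μL of tail-vein blood was taken with heparinised micropipettes and mixed into 1 mL PBS. Samples were centrifuged at 10,000 rpm for 10 min, and peptide in the supernatant was quantified by C18 HPLC.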

Ends that are not written are not given here.

Turning to “HSDAVFTDNYTRLRKQVAAKKYLQSIKNKRY-NH2 (C-terminus assumed) [BAY 55-9837]”, the “insulin secretion compared to the model group” value in data set [1] is listed as “significantly enhance insulin secretion”. Further, the “first-order fitted release equation y = a × (1 – exp(−b × x)): a” value in data set [2] amounted to 53.92. For the same substance, the “time after injection at which it could not be detected in plasma” value in data set [3] is on record as 110 min.
